B1: Osa-1-4 twister ribozyme (parent)
chain: CCGCCUAACACUGCCAAUGCCGGUCCCAAGCCCGGAUAAAAGUGGAGGGGGCGG

Variants of B1 are the subject of this data set. Nature of the data set: self-cleavage, relative activity (ratio to wild type); higher = more cleavage; co-transcriptional. The procedure, abridged:
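A DNA template for a 54-nucleotide Oryza sativa twister ribozyme was synthesised with 97 % wild-type base and 1 % of each other base at the 48 positions downstream of the cleavage site. It was transcribed in vitro for 2 h at 37 °C, allowing co-transcriptional self-cleavage, then reverse-transcribed with a template-switching oligonucleotide, PCR-amplified and deep-sequenced. Cleavage status was scored from reads with or without upstream sequence. Relative activity is fraction cleaved normalised to wild type.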
Consider G19C U37A, for which the self-cleavage was 0.46.

For G19C U37G, the self-cleavage amounted to 0.24.

As to G19C U37C, the self-cleavage was 0.64.

Turning to U18G U24G, the self-cleavage was determined as 0.05.

Regarding U18G U24C, the self-cleavage turned out to be 0.38.

For U18G U24A, the self-cleavage is 0.53.

Turning to G19A G22A, the self-cleavage stood at 0.35.

Turning to G19A G22U, the self-cleavage was determined as 0.12.

Regarding G19A G22C, the self-cleavage worked out at 0.05.

Turning to G19A U24G, the self-cleavage amounted to 0.09.

Regarding G19A U24C, the self-cleavage was determined as 0.08.

Turning to G19A U24A, the self-cleavage came out at 0.08.

Take A17U U37A: the self-cleavage amounted to 0.73.

A17U U37G: the self-cleavage turned out to be 1.01.

As to A17U U37C, the self-cleavage was found to be 1.06.

On to U18C U24C, for which the self-cleavage worked out at 0.24.

Regarding U18C U24G, the self-cleavage came out at 0.02.

On to U18C U24A, for which the self-cleavage was found to be 0.21.

Turning to U18A U37G, the self-cleavage amounted to 0.93.

As to U18A U37C, the self-cleavage stood at 0.98.

Take U18A U37A: the self-cleavage is 0.63.

As for G19C G54C, the self-cleavage came out at 0.06.

For the variant G19C G54U, the self-cleavage stood at 0.4.

On to G19C G54A, for which the self-cleavage stood at 0.11.

In the case of G19C G30A, the self-cleavage stood at 0.02.

For the variant G19C G30C, the self-cleavage is 0.03.

As for G19C G30U, the self-cleavage was determined as 0.02.

Consider G19A G34U, for which the self-cleavage turned out to be 0.39.

In the case of G19A G34A, the self-cleavage stood at 0.61.

On to G19A G34C, for which the self-cleavage worked out at 0.25.

Take A17U U18A: the self-cleavage is 0.89.

Consider A17U U18C, for which the self-cleavage was 0.9.

A17U U18G: the self-cleavage is 0.87.

For U18C U37G, the self-cleavage is 0.95.

As for U18C U37A, the self-cleavage came to 0.69.

As for U18C U37C, the self-cleavage is 0.97.

As to U18C U43G, the self-cleavage was found to be 0.3.

With U18C U43A, the self-cleavage worked out at 0.65.

U18C U43C: the self-cleavage is 0.35.

Regarding G19C G23A, the self-cleavage was determined as 0.04.

On to G19C G23U, for which the self-cleavage is 0.04.

On to G19C G23C, for which the self-cleavage is 0.02.

Consider G19A G44U, for which the self-cleavage stood at 0.4.

On to G19A G44A, for which the self-cleavage was determined as 0.23.

As for G19A G44C, the self-cleavage stood at 0.72.

G19C U12A: the self-cleavage came out at 0.04.

Regarding G19C U12C, the self-cleavage was 0.04.

With G19C U12G, the self-cleavage was found to be 0.06.

For the variant G19A G45U, the self-cleavage is 0.06.

As to G19A G45A, the self-cleavage was found to be 0.07.

G19A G45C: the self-cleavage turned out to be 0.06.

As for U18G U37A, the self-cleavage was determined as 0.59.

Take U18G U37G: the self-cleavage is 0.85.

Regarding U18G U37C, the self-cleavage came to 0.86.

Turning to G19C G51C, the self-cleavage was 0.03.

Consider G19C G51A, for which the self-cleavage was 0.08.

G19C G51U: the self-cleavage is 0.04.

Take G19C U24C: the self-cleavage amounted to 0.04.

Regarding G19C U24A, the self-cleavage stood at 0.04.

Take G19C U24G: the self-cleavage turned out to be 0.04.

Turning to G19C G49C, the self-cleavage is 0.03.

As to G19C G49A, the self-cleavage was 0.04.

On to G19C G49U, for which the self-cleavage is 0.04.

Consider G19C G34C, for which the self-cleavage was 0.05.

Regarding G19C G34A, the self-cleavage was 0.1.

On to G19C G34U, for which the self-cleavage is 0.07.

Regarding G19A U37A, the self-cleavage came out at 0.88.

As for G19A U37G, the self-cleavage came out at 1.

G19A U37C: the self-cleavage was found to be 1.03.

With G19A G53A, the self-cleavage came out at 0.18.

Take G19A G53C: the self-cleavage stood at 0.09.

For the variant G19A G53U, the self-cleavage came to 0.13.

Take U18A U24A: the self-cleavage was 0.25.

Take U18A U24C: the self-cleavage is 0.37.

Turning to U18A U24G, the self-cleavage was 0.02.

As to G19C G53U, the self-cleavage came out at 0.05.

For the variant G19C G53A, the self-cleavage came out at 0.06.

Take G19C G53C: the self-cleavage came out at 0.04.

U18A U43A: the self-cleavage was determined as 0.83.

Turning to U18A U43C, the self-cleavage came out at 0.36.

In the case of U18A U43G, the self-cleavage was 0.58.

G19C G50C: the self-cleavage turned out to be 0.06.

As for G19C G50U, the self-cleavage amounted to 0.07.

Turning to G19C G50A, the self-cleavage came to 0.24.

In the case of A17U U24G, the self-cleavage came to 0.03.

In the case of A17U U24A, the self-cleavage turned out to be 0.3.

For the variant A17U U24C, the self-cleavage came out at 0.44.

As for G19A G35C, the self-cleavage was 0.68.

For G19A G35U, the self-cleavage was found to be 0.2.

Take G19A G35A: the self-cleavage is 0.83.

In the case of G19A G30A, the self-cleavage turned out to be 0.05.

As to G19A G30U, the self-cleavage was found to be 0.06.

As for G19A G30C, the self-cleavage is 0.07.

As to G19A G42C, the self-cleavage is 0.09.

As to G19A G42A, the self-cleavage was 0.1.

For the variant G19A G42U, the self-cleavage worked out at 0.06.

As to G19C U18C, the self-cleavage worked out at 0.39.

For G19C U18G, the self-cleavage is 0.91.

On to G19C U18A, for which the self-cleavage is 0.66.

On to G19A U43A, for which the self-cleavage is 0.23.

Turning to G19A U43C, the self-cleavage was 0.12.

For G19A U43G, the self-cleavage turned out to be 0.12.

Turning to G19C G35A, the self-cleavage worked out at 0.45.

As for G19C G35C, the self-cleavage was determined as 0.29.

Take G19C G35U: the self-cleavage amounted to 0.42.

Regarding G19A U18G, the self-cleavage worked out at 1.01.

As for G19A U18A, the self-cleavage was 0.84.

For G19A U18C, the self-cleavage was 0.93.

Turning to G19C G48U, the self-cleavage came to 0.03.

G19C G48A: the self-cleavage is 0.02.

Turning to G19C G48C, the self-cleavage was 0.02.

Turning to A17U U43A, the self-cleavage was 0.91.

A17U U43G: the self-cleavage is 0.57.

Take A17U U43C: the self-cleavage was 0.8.

With G19A G23U, the self-cleavage is 0.05.

G19A G23C: the self-cleavage is 0.06.

For the variant G19A G23A, the self-cleavage amounted to 0.12.

On to G19C G45U, for which the self-cleavage worked out at 0.03.

As for G19C G45C, the self-cleavage was 0.03.

As to G19C G45A, the self-cleavage was found to be 0.03.

G19A U12G: the self-cleavage turned out to be 0.13.

Turning to G19A U12C, the self-cleavage turned out to be 0.09.

As to G19A U12A, the self-cleavage stood at 0.12.

Regarding G19C G47U, the self-cleavage was 0.04.

Regarding G19C G47A, the self-cleavage worked out at 0.03.

Turning to G19C G47C, the self-cleavage turned out to be 0.02.

For G19A G54C, the self-cleavage turned out to be 0.24.

Take G19A G54U: the self-cleavage was determined as 0.65.

Regarding G19A G54A, the self-cleavage came to 0.31.

As for G19C, the self-cleavage amounted to 0.27.

Take G19A: the self-cleavage is 0.99.

For the variant G19A G48A, the self-cleavage stood at 0.06.

As to G19A G48U, the self-cleavage amounted to 0.06.

Consider G19A G48C, for which the self-cleavage turned out to be 0.06.

G19A G49A: the self-cleavage was found to be 0.08.

Turning to G19A G49C, the self-cleavage came out at 0.09.

On to G19A G49U, for which the self-cleavage stood at 0.08.

A17U U12C: the self-cleavage amounted to 0.58.

Turning to A17U U12A, the self-cleavage was found to be 0.94.

As to A17U U12G, the self-cleavage is 0.44.

On to G19A G51A, for which the self-cleavage stood at 0.33.

For G19A G51U, the self-cleavage came to 0.17.

As for G19A G51C, the self-cleavage came out at 0.08.

Consider U18G, for which the self-cleavage was found to be 0.84.

On to U18A, for which the self-cleavage worked out at 0.95.

Regarding U18C, the self-cleavage came to 0.96.

Regarding G19C G42U, the self-cleavage amounted to 0.02.

As to G19C G42C, the self-cleavage is 0.04.

Regarding G19C G42A, the self-cleavage worked out at 0.05.

As to G19C G22A, the self-cleavage stood at 0.06.

Consider G19C G22C, for which the self-cleavage came to 0.03.

Turning to G19C G22U, the self-cleavage turned out to be 0.03.

Take G19C G44U: the self-cleavage stood at 0.07.

Regarding G19C G44A, the self-cleavage stood at 0.07.

With G19C G44C, the self-cleavage stood at 0.14.

As for U18G U43G, the self-cleavage is 0.77.

In the case of U18G U43C, the self-cleavage is 0.67.

U18G U43A: the self-cleavage amounted to 0.76.

Regarding G19A G50C, the self-cleavage came out at 0.27.

G19A G50U: the self-cleavage turned out to be 0.56.

As for G19A G50A, the self-cleavage was 0.92.

G19A G47U: the self-cleavage came out at 0.07.

Regarding G19A G47A, the self-cleavage was 0.08.

With G19A G47C, the self-cleavage was 0.08.

On to G19C U43A, for which the self-cleavage was 0.07.

For the variant G19C U43G, the self-cleavage came to 0.07.

For the variant G19C U43C, the self-cleavage came to 0.05.

Source of the values: the RNAGym collection of RNA variant scans (doi:10.1002/anie.201605470).
